Assay results taken from ChEMBL document CHEMBL1157333, “Cytotoxic dihydroagarofuranoid sesquiterpenes from the stem of Microtropis fokienensis” (J Nat Prod, 2006).
In brackets after ≈: the same amount, converted by molar mass.

How the values were obtained:
[1] = system: HT-29; assay: Cytotoxicity against human HT29 cells after 6 days by MTT assay; type: functional, cell-based; conditions: HT-29, 144 h
Procedure, shortened: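 Human colon carcinoma cells from ATCC kept in RPMI 1640 with 10% heat-inactivated FCS at 37 °C, 5% CO2. Plated at 1000 cells/well and exposed 6 days to eight concentrations spanning a 128-fold range, in triplicate, in 0.5% DMSO. Then 1 mg/mL MTT added for 5 h at 37 °C, formazan dissolved in DMSO, read at 540 nm. IC50 is 50% absorbance reduction versus untreated cells. Three repeats.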

[2] = system: P388; assay: Cytotoxicity against mouse P388 cells after 3 days by MTT assay; type: functional, cell-based; conditions: P388, 72 h
Procedure, shortened: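 Mouse lymphocytic leukemia cells grown in Fisher's medium with 10% heat-inactivated FCS at 37 °C, 5% CO2. Seeded at 1500 cells/well in 200 µL cultures, then given compounds in 0.5% DMSO at eight concentrations in triplicate for 3 days. MTT added, formazan dissolved in DMSO and read at 540 nm. IC50 is the concentration giving 50% absorbance reduction versus untreated cells. Assays repeated three times.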

Row | SMILES | IC50 [1] | IC50 [2]
1 | CC(=O)O[C@H]1[C@@H](OC(=O)c2ccccc2)C[C@@H](C)[C@]23OC(C)(C)[C@H](C[C@H](OC(=O)c4ccccc4)[C@]12COC(=O)c1ccccc1)[C@H]3OC(=O)c1ccccc1 [FOKIENAGAROFURAN D] | 0.058 mg/L (≈ 0.0762 µM) | 0.036 mg/L (≈ 0.0473 µM)
2 | CC(=O)O[C@@H]1[C@H]2C[C@H](OC(=O)c3ccccc3)[C@]3(COC(=O)c4ccccc4)[C@@H](OC(C)=O)[C@@H](OC(=O)c4ccccc4)C[C@@H](C)[C@@]13OC2(C)C [FOKIENAGAROFURAN A] | 0.054 mg/L (≈ 0.0773 µM) | 0.032 mg/L (≈ 0.0458 µM)
3 | CO[C@H](C(=O)[C@@H](O)[C@@H](C)O)[C@@H]1Cc2cc3cc(O[C@H]4C[C@@H](O[C@@H]5C[C@@H](O)[C@H](O)[C@@H](C)O5)[C@H](O)[C@@H](C)O4)c(C)c(O)c3c(O)c2C(=O)[C@H]1O[C@H]1C[C@@H](O[C@@H]2C[C@@H](O)[C@@H](O[C@@H]3C[C@](C)(O)[C@H](O)[C@@H](C)O3)[C@@H](C)O2)[C@H](O)[C@@H](C)O1 [PLICAMYCIN] | 0.08 mg/L (≈ 0.0737 µM) | 0.06 mg/L (≈ 0.0553 µM)
4 | CC(=O)O[C@@H]1[C@H]2C[C@H](OC(=O)c3ccccc3)[C@]3(COC(=O)CC(C)C)[C@@H](OC(C)=O)[C@@H](OC(=O)c4ccccc4)C[C@@H](C)[C@@]13OC2(C)C | 0.082 mg/L (≈ 0.121 µM) | 0.051 mg/L (≈ 0.0751 µM)
5 | CC(=O)O[C@H]1CC[C@@H](C)[C@]23OC(C)(C)[C@H](C[C@H](OC(=O)c4ccccc4)[C@]12COC(=O)c1ccccc1)[C@H]3OC(C)=O | 0.071 mg/L (≈ 0.123 µM) | 0.043 mg/L (≈ 0.0743 µM)
